Test results as given in ChEMBL document CHEMBL1212830, “The structure-activity relationship of the 3-oxy site in the anticonvulsant (R)-N-benzyl 2-acetamido-3-methoxypropionamide” (J Med Chem, 2010).

What was measured:
[1] = Neurotoxicity in po dosed albino Sprague-Dawley rat by rotarod test; type: toxicity, organism-based, albino Spague-Dawley; conditions: in vivo
In short: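 Rotorod test for behavioural neurotoxicity (mice ip, rats po). Median dose causing neurological impairment in 50% of animals (TD50, mg/kg) is determined only for compounds active in the MES test. The highest rat dose tested was 500 mg/kg.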

Rattus norvegicus [2] = experiment: Anticonvulsant activity in po dosed albino Sprague-Dawley rat assessed as protection against maximal electroshock-induced seizure; type: functional; conditions: albino Spague-Dawley
In short: (§1)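 Maximal electroshock (MES) seizure test within the NINDS Anticonvulsant Screening Program. Protection is scored as block of induced hind limb extension. Mice are dosed ip and rats po.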

Mus musculus [3] = experiment: Anticonvulsant activity in ip dosed 6 Hz psychomotor seizure model of albino Carworth Farms number 1 mouse assessed as protection against seizure; type: functional; conditions: albino Carworth Farms number 1, ip
In short: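 Psychomotor 6 Hz seizure test at 32 mA in mice, compound given intraperitoneally, run within the NINDS Anticonvulsant Screening Program. Median effective dose (ED50) in mg/kg from quantitative screening.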

Mus musculus [4] = experiment: Anticonvulsant activity in ip dosed albino Carworth Farms number 1 mouse assessed as protection against maximal electroshock-induced seizure; type: functional; conditions: albino Carworth Farms number 1, ip; in short: as §1
Rattus norvegicus [5] = experiment: Protective index, ratio of neurotoxicity TD50 to anticonvulsant ED50 for po dosed albino Spague-Dawley rat; type: functional
In short: (§2)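 Protective index is calculated as rotorod TD50 divided by MES ED50, both in mg/kg and from the same species and route (mice ip, rats po).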

[6] = Neurotoxicity in ip dosed albino Sprague-Dawley rat by rotarod test; type: toxicity, organism-based, albino Spague-Dawley; conditions: in vivo
Rattus norvegicus [7] = experiment: Anticonvulsant activity in ip dosed albino Sprague-Dawley rat assessed as protection against maximal electroshock-induced seizure; type: functional; conditions: albino Spague-Dawley
In short: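 Run under the NINDS Anticonvulsant Screening Program. Rats received compound intraperitoneally as a stated exception to the usual oral rat route. Protection meant blocking hind-limb extension in the maximal electroshock test. ED50 was derived from quantitative dose-response screening of compounds with significant activity.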

[8] = Neurotoxicity in ip dosed albino Carworth Farms number 1 mouse by rotarod test; type: toxicity, organism-based; conditions: in vivo
Mus musculus [9] = experiment: Protective index, ratio of neurotoxicity TD50 to anticonvulsant ED50 for ip dosed albino Carworth Farms number 1 mouse; type: functional; in short: as §2
Rattus norvegicus [10] = experiment: Neurotoxicity in albino Sprague-Dawley rat assessed as induction of ataxia at up to 3000 mg/kg, po by rotarod test; type: toxicity, organism-based, albino Spague-Dawley; parameters: dose 3000 mg/kg, route oral; conditions: in vivo
In short: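 Rats were dosed orally. Median neurotoxic dose (TD50) was taken from behavioural neurological impairment, judged with the rotarod test. It was determined only for compounds with significant activity in the maximal electroshock test. Testing was done under the NINDS Anticonvulsant Screening Program procedures.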

Row | SMILES | TD50 [1] [mg/kg] | ED50 (Rattus norvegicus [2]) [mg/kg] | ED50 (Mus musculus [3]) [mg/kg] | ED50 (Mus musculus [4]) [mg/kg] | Ratio TD50/ED50 (Rattus norvegicus [5]) | TD50 [6] [mg/kg] | ED50 (Rattus norvegicus [7]) [mg/kg] | TD50 [8] [mg/kg] | Ratio TD50/ED50 (Mus musculus [9]) | Activity (Rattus norvegicus [10])
1 | C#CCOC[C@@H](NC(C)=O)C(=O)NCc1ccccc1 | > 500 | 7.9 | 29 | 16 | >63 |  |  |  |  | 
2 | CC(=O)N[C@H](COCCN=[N+]=[N-])C(=O)NCc1ccccc1 |  | > 40 | 44 | 100 | >13 | 78 | 5.7 |  |  | 
3 | CC(=O)N[C@H](COCCN=C=S)C(=O)NCc1ccccc1 | > 30 | < 30 |  | > 300 |  |  |  | 100 |  | 
4 | [2H]C([2H])([2H])OC[C@@H](NC(C)=O)C(=O)NCc1ccccc1 | 200 | 5.2 |  |  |  |  |  |  |  | 
5 | CC(=O)N[C@H](COC1CCCCC1)C(=O)NCc1ccccc1 | > 30 | 30 |  | 100 |  |  |  | 300 |  | 
6 | CC#CCOC[C@@H](NC(C)=O)C(=O)NCc1ccccc1 | > 500 | 6.4 |  | 30 |  |  |  | 30 |  | 
7 | CC(=O)N[C@H](COCC1CCCCC1)C(=O)NCc1ccccc1 |  |  |  | 100 |  |  |  | 300 |  | 
8 | CC(=O)N[C@H](COCc1ccccc1)C(=O)NCc1ccccc1 | > 30 | > 30 |  | 64 |  |  |  | 200 | 3.2 | 
9 | C=CCCOC[C@@H](NC(C)=O)C(=O)NCc1ccccc1 | > 500 | 17 |  | 30 | >29 |  |  | 100 |  | 
10 | CC(=O)N[C@H](COCCC1CC1)C(=O)NCc1ccccc1 | > 30 | > 30 |  | 46 |  |  |  | 85 | 1.9 | 
11 | C#CCCOC[C@@H](NC(C)=O)C(=O)NCc1ccccc1 | 250 | 11 |  | 30 | >23 |  |  | 30 |  | 
12 | CC(=O)N[C@H](COCCc1ccccc1)C(=O)NCc1ccccc1 | > 30 | > 30 |  | 100 |  |  |  | 100 |  | 
13 | CC(=O)N[C@H](COCCC1(C)N=N1)C(=O)NCc1ccccc1 | > 500 | 44 |  | 30 | >11 |  |  | 100 |  | 
14 | CC(=O)N[C@H](COCCC=O)C(=O)NCc1ccccc1 |  | > 100 |  | > 300 |  |  |  | > 300 |  | 
15 | CC(=O)NCCOC[C@@H](NC(C)=O)C(=O)NCc1ccccc1 | > 30 | > 30 |  | > 300 |  |  |  | > 300 |  | 
16 | COCc1cn(CCOC[C@@H](NC(C)=O)C(=O)NCc2ccccc2)nn1 |  |  | > 100 | > 300 |  |  |  | > 300 |  | 
17 | COCCOC[C@@H](NC(C)=O)C(=O)NCc1ccccc1 |  |  |  | 30 |  |  |  | 300 |  | 
18 | CC(=O)N[C@H](COC(C)C)C(=O)NCc1ccccc1 | > 500 | 8.6 | 23 | 23 | >58 |  |  |  | 3.3 | 
19 | CCOC[C@@H](NC(C)=O)C(=O)NCc1ccccc1 | > 500 | 5.6 |  | 7.9 | >89 |  |  |  | 5.6 | 
20 | COCCOCCOC[C@@H](NC(C)=O)C(=O)NCc1ccccc1 | > 50 | > 30 | > 100 | > 300 |  |  |  | > 300 |  | 
21 | CC(=O)N[C@H](COC(C)(C)C)C(=O)NCc1ccccc1 |  |  |  | 30 |  |  |  | 300 |  | 
22 | CC(=O)N[C@H](COc1ccccc1)C(=O)NCc1ccccc1 |  |  |  | 100 |  |  |  | > 600 |  | 
23 | CC(=O)N[C@H](COCCC1CO1)C(=O)NCc1ccccc1 (mixture of isomers) |  |  |  | > 300 |  |  |  | > 300 |  | 
24 | C=CCOCC(NC(C)=O)C(=O)NCc1ccccc1 (racemic) |  |  |  | 30 |  |  |  | 30 |  | 
25 | COC[C@@H](NC(C)=O)C(=O)NCc1ccccc1 [LACOSAMIDE] | > 500 |  |  |  |  |  |  |  |  | 
26 | CCC1(c2ccccc2)C(=O)NC(=O)NC1=O [PHENOBARBITAL] |  | 9.1 |  | 22 |  |  |  |  |  | 
27 | O=C1NC(=O)C(c2ccccc2)(c2ccccc2)N1 [PHENYTOIN] |  | 30 |  |  |  |  |  |  |  | Non-toxic
28 | CCCC(CCC)C(=O)O [VALPROIC ACID] |  |  |  | 270 |  |  |  |  |  | 
